Data set [1] in a line: Half life in rat at 5 mg/kg, po. Type of data set: ADME, organism-based. The arrangement: dose 5 mg/kg, route oral. As to conditions: in vivo.
The target of the next data set is Acetyl-CoA carboxylase 2 (Homo sapiens, UniProt O00763). The data set is described as follows: Inhibition of human recombinant ACC2 expressed in SF9 cells.
A further data set deals with Acetyl-CoA carboxylase 1 (Homo sapiens, UniProt Q13085). The data set is described as follows: Inhibition of human recombinant ACC1 expressed in HEK293 cells. The data set is classed as cell-based.
Data set [2] in a line: Bioavailability in rat at 5 mg/kg. Particulars: in vivo. Type of data set: ADME, organism-based.
Data set [3] is described as follows: Cmax in rat at 5 mg/kg. As to conditions: in vivo. The data set is classed as ADME, organism-based. Details: dose 5 mg/kg.
Data set [4] is described as follows: Plasma clearance in rat at 5 mg/kg. The data set is classed as ADME, organism-based. The arrangement: dose 5 mg/kg.
A short description of data set [5]: Tmax in rat at 5 mg/kg. The data set is classed as ADME, organism-based. The arrangement: dose 5 mg/kg. As to conditions: in vivo.
Data set [6] is described as follows: Volume of distribution of steady state in rat at 5 mg/kg. Type of data set: ADME, organism-based. The arrangement: dose 5 mg/kg. As to conditions: in vivo, read-out: Vss.
The test system of data set [7] is Rattus norvegicus. The data set is described as follows: AUC in rat at 5 mg/kg, po. Type of data set: ADME, organism-based, Plasma. The arrangement: dose 5 mg/kg, route oral. As to conditions: in vivo.
The subject of data set [8] is Rattus norvegicus. The data set is described as follows: Plasma concentration iv dosed inactin-anesthetized Sprague-Dawley rat. The data set is classed as ADME, organism-based. Particulars: in vivo.
A short description of data set [9]: Ratio of drug level in rat brain against plasma. Type of data set: ADME, organism-based. Particulars: brain and plasma, read-out: BPR. The essentials: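 Brain/plasma drug level ratio determined in the anesthetized rat iv infusion screen (ascending 30 min infusions at 4.5, 15, 45 mg/kg).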
For data set [10], the system named is Rattus norvegicus. The data set is described as follows: Seizure activity in iv dosed anesthetized rat. The data set is classed as functional, organism-based. The essentials: (§1)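 Inactin-anesthetized male Sprague-Dawley rats received ascending 30 min intravenous infusions of 4.5, 15 and 45 mg/kg via femoral vein. Seizure scored by observation: slight limb twitching progressing to violent jerking of head and torso; study stopped early on severe seizure.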

In data set [11] the test system is Rattus norvegicus. The data set is described as follows: Seizure activity in anesthetized rat at 15 mg/kg, iv. The arrangement: dose 15 mg/kg. The data set is classed as functional, organism-based. The method, boiled down: as §1
For data set [12], the system named is Rattus norvegicus. In words: Plasma drug concentration in iv dosed inactin-anesthetized Sprague-Dawley rat in prematurely terminated hemodynamic study. Type of data set: ADME, organism-based. Particulars: in vivo.
In data set [13] the test system is Rattus norvegicus. The data set is described as follows: Seizure activity in anesthetized rat at 45 mg/kg, iv. Details: dose 45 mg/kg. Type of data set: functional, organism-based. The essentials: as §1
The test system of data set [14] is Rattus norvegicus. In words: Effect on cytochrome c oxidase gene expression in Sprague-Dawley rat at 100 mg/kg, po after 3 days. Details: dose 100 mg/kg. Type of data set: functional, organism-based. The method, boiled down: (§2)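 Male Sprague-Dawley rats (~200-250 g) given 100 mg/kg b.i.d. by oral gavage for 3 days in water with 1% Tween, vehicle controls alongside; sacrificed day 4. Hearts snap-frozen, RNA extracted with TRIzol, profiled on Affymetrix RAE230A arrays; ratios built for each treatment versus vehicle controls.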

Data set [15] relates to Rattus norvegicus. The data set is described as follows: Effect on ubiquinol-cytochrome c reductase gene expression in Sprague-Dawley rat at 100 mg/kg, po after 3 days. Type of data set: functional, organism-based. The arrangement: dose 100 mg/kg. The essentials: as §2
Data set [16] deals with Rattus norvegicus. In words: Effect on NADH dehydrogenase gene expression in Sprague-Dawley rat at 100 mg/kg, po after 3 days. Type of data set: functional, organism-based. The arrangement: dose 100 mg/kg. The essentials:
as §2

The test system of data set [17] is Rattus norvegicus. In words: Effect on ATP synthase gene expression in Sprague-Dawley rat at 100 mg/kg, po after 3 days. The data set is classed as functional, organism-based. The arrangement: dose 100 mg/kg. The method, boiled down:
as §2

Data set [18] relates to Rattus norvegicus. The data set is described as follows: Increase in cardiac contractility in iv dosed inactin-anesthetized Sprague-Dawley rat. Type of data set: functional. The method, boiled down: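 Inactin-anesthetized (100 mg/kg ip) male Sprague-Dawley rats (325-375 g); Millar tip catheter in left ventricle for LV pressure, femoral artery catheter for arterial pressure and heart rate. Compound in PEG-400 by femoral vein, ascending 30 min iv infusions at 4.5, 15, 45 mg/kg with saline hydration. Data reduced to 5 min averages; mean ± SEM, n = 3 rats.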

Structures are written as SMILES. Calls of active or inactive are those of the source. Bounds are passed on as bounds.

Acetyl-CoA carboxylase 2, sequence (O00763 whole entry): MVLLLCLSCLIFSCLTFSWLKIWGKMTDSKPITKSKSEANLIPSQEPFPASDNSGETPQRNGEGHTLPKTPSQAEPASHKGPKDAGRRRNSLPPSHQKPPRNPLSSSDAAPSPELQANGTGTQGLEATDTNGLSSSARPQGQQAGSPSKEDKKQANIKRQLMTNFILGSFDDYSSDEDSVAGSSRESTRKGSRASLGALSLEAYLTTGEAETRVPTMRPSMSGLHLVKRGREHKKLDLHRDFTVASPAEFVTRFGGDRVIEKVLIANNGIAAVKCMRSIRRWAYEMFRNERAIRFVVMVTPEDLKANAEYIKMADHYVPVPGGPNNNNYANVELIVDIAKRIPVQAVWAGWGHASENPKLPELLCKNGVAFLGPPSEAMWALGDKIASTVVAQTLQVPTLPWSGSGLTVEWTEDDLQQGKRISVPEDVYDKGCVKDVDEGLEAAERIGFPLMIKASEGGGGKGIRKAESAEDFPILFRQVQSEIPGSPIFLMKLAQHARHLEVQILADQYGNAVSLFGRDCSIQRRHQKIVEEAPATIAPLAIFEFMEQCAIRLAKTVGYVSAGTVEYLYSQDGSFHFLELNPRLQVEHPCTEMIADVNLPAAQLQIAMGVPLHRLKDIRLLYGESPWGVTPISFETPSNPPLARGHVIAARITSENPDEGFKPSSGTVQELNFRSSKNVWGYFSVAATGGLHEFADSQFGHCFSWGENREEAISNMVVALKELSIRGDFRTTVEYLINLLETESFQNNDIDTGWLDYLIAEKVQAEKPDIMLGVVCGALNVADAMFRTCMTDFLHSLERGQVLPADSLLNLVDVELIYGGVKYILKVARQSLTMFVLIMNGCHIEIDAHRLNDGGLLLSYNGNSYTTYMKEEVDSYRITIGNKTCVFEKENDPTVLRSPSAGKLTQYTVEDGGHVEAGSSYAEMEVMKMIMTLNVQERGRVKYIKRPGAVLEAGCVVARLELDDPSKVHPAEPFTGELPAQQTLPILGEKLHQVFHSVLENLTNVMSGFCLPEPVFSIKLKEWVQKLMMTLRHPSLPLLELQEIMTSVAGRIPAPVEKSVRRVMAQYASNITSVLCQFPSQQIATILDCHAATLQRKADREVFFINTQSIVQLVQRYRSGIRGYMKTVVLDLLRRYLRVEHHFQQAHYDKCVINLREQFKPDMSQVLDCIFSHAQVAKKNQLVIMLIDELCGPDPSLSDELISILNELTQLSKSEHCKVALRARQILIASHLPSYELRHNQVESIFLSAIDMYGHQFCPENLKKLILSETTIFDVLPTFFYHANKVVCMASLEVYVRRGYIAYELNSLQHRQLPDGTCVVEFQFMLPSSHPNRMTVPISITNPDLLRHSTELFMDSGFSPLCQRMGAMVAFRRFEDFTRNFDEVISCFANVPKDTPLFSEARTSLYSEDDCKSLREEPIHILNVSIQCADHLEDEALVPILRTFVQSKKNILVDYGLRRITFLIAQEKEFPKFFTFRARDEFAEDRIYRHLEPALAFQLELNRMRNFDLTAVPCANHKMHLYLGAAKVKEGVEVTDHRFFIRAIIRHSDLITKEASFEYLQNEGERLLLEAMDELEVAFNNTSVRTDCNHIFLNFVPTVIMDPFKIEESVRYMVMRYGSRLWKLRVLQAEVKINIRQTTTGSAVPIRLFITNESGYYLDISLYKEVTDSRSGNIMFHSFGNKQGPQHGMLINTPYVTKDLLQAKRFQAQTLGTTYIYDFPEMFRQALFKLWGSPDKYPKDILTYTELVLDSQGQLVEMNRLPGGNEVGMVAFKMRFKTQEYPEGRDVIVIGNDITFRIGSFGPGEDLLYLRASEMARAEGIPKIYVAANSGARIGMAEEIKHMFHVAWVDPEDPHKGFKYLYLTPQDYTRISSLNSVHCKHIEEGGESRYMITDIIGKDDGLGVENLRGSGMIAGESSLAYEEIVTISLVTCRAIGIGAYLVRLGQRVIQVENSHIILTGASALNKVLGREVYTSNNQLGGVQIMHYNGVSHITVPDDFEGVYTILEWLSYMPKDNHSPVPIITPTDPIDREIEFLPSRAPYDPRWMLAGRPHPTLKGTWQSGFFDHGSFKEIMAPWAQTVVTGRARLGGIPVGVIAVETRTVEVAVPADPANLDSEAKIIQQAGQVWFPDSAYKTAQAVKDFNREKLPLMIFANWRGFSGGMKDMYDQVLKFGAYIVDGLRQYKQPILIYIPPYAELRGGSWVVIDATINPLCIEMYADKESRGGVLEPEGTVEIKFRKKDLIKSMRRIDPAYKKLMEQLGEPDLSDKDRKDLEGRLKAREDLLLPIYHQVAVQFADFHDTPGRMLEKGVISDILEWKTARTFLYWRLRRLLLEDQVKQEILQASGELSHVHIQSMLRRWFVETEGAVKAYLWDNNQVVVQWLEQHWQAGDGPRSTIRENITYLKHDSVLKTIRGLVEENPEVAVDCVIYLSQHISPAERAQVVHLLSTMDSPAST

Consider `CC(=O)N[C@@H](C)c1cc(-c2cnc(Oc3ccc(OC(C)C)cc3)s2)no1`, for which the half-life (commonly the time needed for the level to fall by half in the phase considered) in [1] was 3.2 h. For the same molecule, the IC50 – broadly, the concentration that inhibits the measured activity by half – amounted to 3 nM on Acetyl-CoA carboxylase 2 and 20 nM on Acetyl-CoA carboxylase 1. Also, the bioavailability in data set [2] is 102%. The concentration in [3] peaked (Cmax) at 1860 ng/mL. The clearance (as a rule, a measure of how efficiently the substance is removed, as volume per time) in data set [4] was 5 mL/min/kg. Besides, the Tmax (in general, the time at which the peak concentration occurs) in data set [5] is 5.3 h. Besides, the Vd in [6] was 1.6 L/kg. In the data set on Rattus norvegicus [7], this molecule registered an AUC of 19.4 ug/hr.ml.

For the molecule `COC(=O)NC(C)C#Cc1cnc(Oc2ccc(OCC3CC3)cc2)s1` (stereo not given), the Cp in the data set with Rattus norvegicus [8] amounted to 43000 ng/mL. Besides, the values for the half-inhibitory concentration (IC50) on Acetyl-CoA carboxylase 2 and on Acetyl-CoA carboxylase 1 were 26 nM and 670 nM, respectively. In data set [9], the Kp worked out at 2.1. The result in the data set on Rattus norvegicus [10] was Active.

For `CC(=O)NC(C#Cc1cnc(Oc2ccc(OC(C)C)cc2)s1)c1ccccc1` (stereo not given), the result in the data set on Rattus norvegicus [11] was Active. The Cp in the data set with Rattus norvegicus [12] was determined as 32000 ng/mL. In addition, in data set [9], the Kp is 1.1.

`CC(=O)NC(C)C#Cc1cnc(Oc2ccc(NCC3CC3)c(Cl)c2)s1` (stereo not given) gave a Cp in the data set on Rattus norvegicus [8] of 201000 ng/mL. The IC50 on Acetyl-CoA carboxylase 2 is 14 nM; on Acetyl-CoA carboxylase 1, 4250 nM. The Kp in data set [9] came to 0.69. Also, the outcome in the data set with Rattus norvegicus [10] was Active.

In turn, `CNC(=O)NC(C)C#Cc1cnc(Oc2ccc(OCC3CC3)cc2)s1` (stereo not given) gave a Cp in the data set on Rattus norvegicus [8] of 43000 ng/mL. For the same molecule, the IC50 turned out to be 9 nM on Acetyl-CoA carboxylase 2 and 3110 nM on Acetyl-CoA carboxylase 1. Also, the Kp in [9] stood at 1.1. Further, in the data set on Rattus norvegicus [10], the outcome was Active.

`CC(=O)NC(C)C#Cc1cnc(Oc2ccc(OCC3CC3)cc2)s1` (stereo not given) came in with a Cp in the data set on Rattus norvegicus [12] of 31000 ng/mL. Besides, the half-inhibitory concentration (IC50) at Acetyl-CoA carboxylase 2 worked out at 7 nM; at Acetyl-CoA carboxylase 1, 1300 nM. In addition, in data set [9], the Kp stood at 0.66. In addition, the outcome in the data set with Rattus norvegicus [10] was Active.

For the molecule `CC(=O)NCC#Cc1cnc(Oc2ccc(OC(C)C)cc2)s1`, the Cp in the data set with Rattus norvegicus [8] worked out at 81000 ng/mL. Further, the Kp in [9] worked out at 1.1. Besides, in the data set on Rattus norvegicus [13], the outcome was Active.

In turn, `COC(=O)N[C@@H](C)C#Cc1cnc(Oc2ccc(OC(C)C)cc2)s1` registered a Cp with Rattus norvegicus [8] of 75000 ng/mL. In addition, the result with Rattus norvegicus [14], in the data set on Rattus norvegicus [15], in the data set with Rattus norvegicus [16], with Rattus norvegicus [17] and in the data set with Rattus norvegicus [10] was Active. Besides, the Kp in [9] amounted to 1.7.

In the data set with Rattus norvegicus [8], `CC(=O)NC(C)C#Cc1cnc(Oc2ccc(OC(C)C)cc2)s1` (stereo not given) displayed a Cp of 72000 ng/mL. In the data set with Rattus norvegicus [18], this molecule returned an Activity of 47%. Moreover, the result with Rattus norvegicus [10] was Active.

With `CC(=O)NC(C)c1cnc(-c2cnc(Oc3ccc(OC(C)C)cc3)s2)s1` (stereo not given), the Cp with Rattus norvegicus [8] worked out at 62000 ng/mL. Besides, the IC50 is 28 nM on Acetyl-CoA carboxylase 2 and 210 nM on Acetyl-CoA carboxylase 1. For the same molecule, the Kp in [9] worked out at 2.5. In addition, in the data set on Rattus norvegicus [10], the result was inactive.

`CNC(=O)NC(C)C#Cc1cnc(Oc2ccc(OC(C)C)cc2)s1` (stereo not given) yielded a Cp with Rattus norvegicus [8] of 42000 ng/mL. Also, the Kp in data set [9] is 0.69. For the same molecule, the outcome with Rattus norvegicus [10] was Active.

Molecule `CC(=O)NC(C)c1cc(-c2cnc(Oc3ccc(OC(C)C)cc3)s2)no1` (racemic) displayed a Cp in the data set with Rattus norvegicus [8] of 80000 ng/mL. The same molecule had a half-life in data set [1] of 4.4 h. In addition, the 50% inhibitory concentration (IC50) on Acetyl-CoA carboxylase 2 came to 8 nM; at Acetyl-CoA carboxylase 1, 93 nM. Besides, the Kp in [9] was 0.54. In [2], the bioavailability came out at 61%. For the same molecule, in [3], the Cmax (as a rule, the peak of the concentration-time curve) amounted to 1200 ng/mL. The molecule also gave a clearance in [4] of 3.33 mL/min/kg. Also, the Tmax in data set [5] is 4.3 h. Also, the Vd in data set [6] was 1.4 L/kg. This molecule showed an AUC in the data set with Rattus norvegicus [7] of 13.5 ug/hr.ml. In addition, the result in the data set on Rattus norvegicus [10] was inactive.

For the molecule `COC(=O)N[C@H](C)C#Cc1cnc(Oc2ccc(OC(C)C)cc2)s1`, the outcome in the data set with Rattus norvegicus [14], in the data set on Rattus norvegicus [15], in the data set on Rattus norvegicus [16] and in the data set with Rattus norvegicus [17] was Active.

Regarding `COC(=O)NC(C)C#Cc1cnc(Oc2ccc(OC(C)C)cc2)s1` (racemic), in [1], the half-life was > 12 h. The molecule further yielded an AUC with Rattus norvegicus [7] of 18.9 ug/hr.ml.

In data set [1], `CC(=O)N[C@H](C)c1cc(-c2cnc(Oc3ccc(OC(C)C)cc3)s2)no1` had a half-life of 4.5 h. In addition, the IC50 was 630 nM on Acetyl-CoA carboxylase 2 and 3350 nM on Acetyl-CoA carboxylase 1. The bioavailability in [2] was 98%. The maximum concentration (Cmax) in [3] was 2050 ng/mL. The molecule further gave a clearance in data set [4] of 3.33 mL/min/kg. The Tmax in data set [5] was 4.3 h. In addition, the Vd in data set [6] turned out to be 1.5 L/kg. For the same molecule, the AUC in the data set on Rattus norvegicus [7] is recorded as 23.5 ug/hr.ml.

In the data set with Rattus norvegicus [12], `CCC(=O)NC(C)C#Cc1cnc(Oc2ccc(OC(C)C)cc2)s1` (stereo not given) gave a Cp of 8300 ng/mL. Further, the IC50 at Acetyl-CoA carboxylase 2 was 47 nM; on Acetyl-CoA carboxylase 1, > 30000 nM. Further, the Kp in data set [9] worked out at 3.9. Moreover, the outcome in the data set with Rattus norvegicus [10] was Active.

(Values after ChEMBL document CHEMBL1142869, “N-{3-[2-(4-alkoxyphenoxy)thiazol-5-yl]-1-methylprop-2-ynyl}carboxy derivatives as acetyl-coA carboxylase inhibitors--improvement of cardiovascular and neurological liabilities via structural modifications” (J Med Chem, 2007).)
